According to PMC9231628 (Proceedings of the National Academy of Sciences of the …, 2022):

How the values were obtained:
Oncopeltus Na+/K+-ATPase = test: Na+/K+-ATPase inhibition assay, Oncopeltus neural enzyme; type: biochemical, Oncopeltus fasciatus; conditions: from Fig. 3
Outline: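 Neural-tissue enzyme; stocks in 20% DMSO/H₂O (5 mM, or 1 mM for one test compound). Six-point 1/10 dilution series, diluted 1:5 into Tris-buffered ATP, NaCl, KCl, MgCl₂ plus enzyme; 37 °C, 20 min, shaking. Stopped with 10% SDS; Pi by Taussky–Shorr at 700 nm. Background: 10 mM ouabain, no KCl. IC50 from four-parameter logistic mixed model; ratios use monarch enzyme or ouabain IC50s.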

Oncopeltus fasciatus = test: Laboratory rearing on A. syriaca seeds: sequestration of seed cardenolides; type: in vivo; conditions: bugs reared on A. syriaca seeds from Ithaca, NY
Outline: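 Field-collected Oncopeltus (Ithaca, NY) reared on a pooled A. syriaca seed lot for fewer than five generations. Whole adults and seeds, 50 mg ground freeze-dried each, extracted in methanol with 20 µg digitoxin internal standard. Analysed by C18 HPLC-UV (acetonitrile/water gradient, 218 nm), with cardenolides taken as peaks with a 214–222 nm maximum. Quantified by peak area against digitoxin on a dry-mass basis; HRMS for identification.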

monarch Na+/K+-ATPase = monarch Na+/K+-ATPase (Danaus plexippus, UniProt K0G7C4); conditions: monarch enzyme; cited from earlier work
monarch butterflies = conditions: cited from earlier work

monarch Na+/K+-ATPase, sequence (K0G7C4 1-1009): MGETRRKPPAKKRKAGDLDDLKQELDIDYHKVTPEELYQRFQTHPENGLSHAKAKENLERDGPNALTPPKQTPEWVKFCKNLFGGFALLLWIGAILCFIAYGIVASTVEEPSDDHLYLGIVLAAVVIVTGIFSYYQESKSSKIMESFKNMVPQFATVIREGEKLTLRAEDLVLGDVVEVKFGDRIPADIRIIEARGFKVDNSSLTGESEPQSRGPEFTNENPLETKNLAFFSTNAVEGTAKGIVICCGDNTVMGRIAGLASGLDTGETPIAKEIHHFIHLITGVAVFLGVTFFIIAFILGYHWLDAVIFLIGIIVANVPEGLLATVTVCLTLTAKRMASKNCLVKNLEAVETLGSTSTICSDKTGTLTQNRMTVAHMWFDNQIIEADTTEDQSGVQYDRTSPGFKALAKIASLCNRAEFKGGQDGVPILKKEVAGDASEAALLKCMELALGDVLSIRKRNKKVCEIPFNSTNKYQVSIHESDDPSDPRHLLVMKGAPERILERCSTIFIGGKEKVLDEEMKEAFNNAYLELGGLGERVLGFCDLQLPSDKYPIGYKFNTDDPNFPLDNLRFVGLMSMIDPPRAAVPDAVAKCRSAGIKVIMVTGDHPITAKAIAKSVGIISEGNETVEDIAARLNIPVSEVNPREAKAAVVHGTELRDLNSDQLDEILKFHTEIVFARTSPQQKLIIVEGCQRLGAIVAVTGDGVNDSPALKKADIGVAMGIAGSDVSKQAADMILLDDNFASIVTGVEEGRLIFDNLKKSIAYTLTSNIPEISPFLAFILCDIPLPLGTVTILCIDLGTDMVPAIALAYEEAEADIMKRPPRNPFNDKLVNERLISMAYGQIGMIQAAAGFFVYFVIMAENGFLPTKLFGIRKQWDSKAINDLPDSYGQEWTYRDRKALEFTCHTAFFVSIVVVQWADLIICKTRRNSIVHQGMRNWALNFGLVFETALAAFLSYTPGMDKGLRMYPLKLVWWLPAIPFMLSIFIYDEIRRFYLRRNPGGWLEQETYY

## C[C@@H]1O[C@@H](O[C@H]2C[C@@H](O)[C@]3(CO)[C@H]4[C@H](O)C[C@]5(C)[C@@H](C6=CC(=O)OC6)CC[C@]5(O)[C@@H]4CC[C@]3(O)C2)[C@H](O)[C@H](O)[C@H]1O [Ouabain, ouabain]
Oncopeltus Na+/K+-ATPase
  advantage (tolerance) of Oncopeltus enzyme over monarchs: 2 fold

## Aspecioside A
Oncopeltus fasciatus
  share of the total cardenolides in bugs: 33%

## C[C@@H]1C[C@@]2(NCCS2)[C@]2(O)O[C@@H]3C[C@@]4(C=O)[C@@H](CC[C@@H]5[C@@H]4CC[C@]4(C)[C@@H](C6=CC(=O)OC6)CC[C@]54O)C[C@H]3O[C@@H]2O1 [Voruscharin, voruscharin]
Monarch Na+/K+-ATPase
  IC50: 2000 nM
Monarch butterflies
  effect on monarch growth: negatively impacts monarch growth
